# Reference: ChEMBL document CHEMBL4118255, “Synthesis and antibacterial evaluation of novel 11-O-aralkylcarbamoyl-3-O-descladinosylclarithromycin derivatives” (2018)
# Legend:
# Type in all cases: functional
# [1] = system: Staphylococcus aureus; assay: Antibacterial activity against methicillin-resistant Staphylococcus aureus ATCC 43300 after 24 hrs by tube-dilution method; settings: ATCC 43300, 24 h
# Outline: (§1)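 MIC determined by the NCCLS-recommended standard broth microdilution method against erythromycin-resistant S. pneumoniae strains (A22072 mef, B1 erm, AB11 erm plus mef) and methicillin-resistant S. aureus ATCC43300.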
# [2] = system: Escherichia coli; assay: Antibacterial activity against penicillin-susceptible Escherichia coli ATCC 25922 incubated for 24 hrs by […]; settings: ATCC 25922, 24 h
# [3] = system: Staphylococcus aureus; assay: Antibacterial activity against erythromycin-susceptible Staphylococcus aureus ATCC 25923 after 24 hrs by […]; settings: ATCC 25923, 24 h
# [4] = system: Streptococcus pneumoniae; assay: Antibacterial activity against erythromycin-resistant Streptococcus pneumoniae AB11 harboring ermB and mefA genes after 24 hrs by tube-dilution method; settings: AB11, 24 h; outline: as §1
# [5] = system: Streptococcus pneumoniae; assay: Antibacterial activity against erythromycin-resistant Streptococcus pneumoniae B1 harboring ermB gene after 24 hrs by tube-dilution method; settings: B1, 24 h; outline: as §1
# [6] = system: Streptococcus pyogenes; assay: Antibacterial activity against erythromycin-resistant Streptococcus pyogenes R1 after 24 hrs by tube-dilution method; settings: R1, 24 h
# [7] = system: Bacillus subtilis; assay: Antibacterial activity against erythromycin-susceptible Bacillus subtilis ATCC 9372 after 24 hrs by tube-dilution method; settings: ATCC 9372, 24 h
# Outline: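 MIC by standard NCCLS broth microdilution. Reference macrolides clarithromycin and azithromycin run alongside.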
# [8] = system: Pseudomonas aeruginosa; assay: Antibacterial activity against penicillin-susceptible Pseudomonas aeruginosa ATCC 27853 incubated for 24 hrs by […]; settings: ATCC 27853, 24 h
# [9] = system: Streptococcus pneumoniae; assay: Antibacterial activity against erythromycin-resistant Streptococcus pneumoniae A22072 harboring mefA gene after 24 hrs by […]; settings: A22072, 24 h
# [10] = system: Streptococcus pyogenes; assay: Antibacterial activity against erythromycin-susceptible Streptococcus pyogenes after 24 hrs […]
# [11] = system: Staphylococcus aureus; assay: Potency index, ratio of clarithromycin MIC to compound MIC for methicillin-resistant Staphylococcus aureus ATCC 43300
# [12] = system: Staphylococcus aureus; assay: Potency index, ratio of azithromycin MIC to compound MIC for methicillin-resistant Staphylococcus aureus ATCC 43300
# [13] = system: Streptococcus pneumoniae; assay: Potency index, ratio of azithromycin MIC to compound MIC for erythromycin-resistant Streptococcus pneumoniae A22072 harboring mefA gene
# [14] = system: Streptococcus pneumoniae; assay: Potency index, ratio of clarithromycin MIC to compound MIC for erythromycin-resistant Streptococcus pneumoniae A22072 harboring mefA gene
structure (smiles),measurement,setting,value
CC[C@H]1OC(=O)[C@H](C)C(=O)[C@H](C)[C@@H](O[C@@H]2O[C@H](C)C[C@H](N(C)C)[C@H]2O)[C@](C)(OC)C[C@@H](C)C(=O)[C@H](C)[C@@H](OC(=O)NCCNC(=O)C#Cc2ccc(Cl)cc2Cl)[C@]1(C)O,MIC,[1],128 µg/mL
same,MIC,[2],> 128 µg/mL
same,MIC,[3],16 µg/mL
same,MIC,[4],128 µg/mL
same,MIC,[5],128 µg/mL
same,MIC,[6],128 µg/mL
same,MIC,[7],1 µg/mL
same,MIC,[8],> 128 µg/mL
same,MIC,[9],2 µg/mL
same,MIC,[10],1 µg/mL
CC[C@H]1OC(=O)[C@H](C)C(=O)[C@H](C)[C@@H](O[C@@H]2O[C@H](C)C[C@H](N(C)C)[C@H]2O)[C@](C)(OC)C[C@@H](C)C(=O)[C@H](C)[C@@H](OC(=O)NCCNC(=O)C#Cc2ccc(F)cc2)[C@]1(C)O,MIC,[1],128 µg/mL
same,MIC,[2],> 128 µg/mL
same,MIC,[3],16 µg/mL
same,MIC,[4],64 µg/mL
same,MIC,[5],128 µg/mL
same,MIC,[6],> 128 µg/mL
same,MIC,[7],2 µg/mL
same,MIC,[8],> 128 µg/mL
same,MIC,[9],2 µg/mL
same,MIC,[10],1 µg/mL
CC[C@H]1OC(=O)[C@H](C)[C@@H](OC(=O)Cc2cccnc2)[C@H](C)[C@@H](O[C@@H]2O[C@H](C)C[C@H](N(C)C)[C@H]2O)[C@](C)(OC)C[C@@H](C)C(=O)[C@H](C)[C@@H](OC(=O)NCCNC(=O)/C=C/c2ccco2)[C@]1(C)O,MIC,[1],32 µg/mL
same,MIC,[2],128 µg/mL
same,MIC,[3],16 µg/mL
same,MIC,[4],16 µg/mL
same,MIC,[5],64 µg/mL
same,MIC,[6],> 128 µg/mL
same,MIC,[7],8 µg/mL
same,MIC,[8],> 128 µg/mL
same,Ratio,[11],4
same,Ratio,[12],4
same,MIC,[9],1 µg/mL
same,MIC,[10],0.125 µg/mL
CC[C@H]1OC(=O)[C@H](C)[C@@H](OC(=O)Cc2cccnc2)[C@H](C)[C@@H](O[C@@H]2O[C@H](C)C[C@H](N(C)C)[C@H]2O)[C@](C)(OC)C[C@@H](C)C(=O)[C@H](C)[C@@H](OC(=O)NCCNC(=O)/C=C/c2ccc([N+](=O)[O-])cc2)[C@]1(C)O,MIC,[1],64 µg/mL
same,MIC,[2],128 µg/mL
same,MIC,[3],8 µg/mL
same,MIC,[4],8 µg/mL
same,MIC,[5],32 µg/mL
same,MIC,[6],> 128 µg/mL
same,MIC,[7],4 µg/mL
same,MIC,[8],128 µg/mL
same,MIC,[9],1 µg/mL
same,MIC,[10],0.125 µg/mL
CC[C@H]1OC(=O)[C@H](C)[C@@H](O[C@H]2C[C@@](C)(OC)[C@@H](O)[C@H](C)O2)[C@H](C)[C@@H](O[C@@H]2O[C@H](C)C[C@H](N(C)C)[C@H]2O)[C@](C)(OC)C[C@@H](C)C(=O)[C@H](C)[C@@H](O)[C@]1(C)O [CLARITHROMYCIN],MIC,[1],> 128 µg/mL
same,MIC,[2],64 µg/mL
same,MIC,[3],0.25 µg/mL
same,MIC,[4],128 µg/mL
same,MIC,[5],> 128 µg/mL
same,MIC,[6],> 128 µg/mL
same,MIC,[7],0.25 µg/mL
same,MIC,[8],64 µg/mL
same,MIC,[9],2 µg/mL
same,MIC,[10],0.03 µg/mL
CC[C@H]1OC(=O)[C@H](C)[C@@H](OC(=O)Cc2cccnc2)[C@H](C)[C@@H](O[C@@H]2O[C@H](C)C[C@H](N(C)C)[C@H]2O)[C@](C)(OC)C[C@@H](C)C(=O)/C(C)=C/[C@]1(C)O,MIC,[1],128 µg/mL
same,MIC,[2],128 µg/mL
same,MIC,[3],1 µg/mL
same,MIC,[4],16 µg/mL
same,MIC,[5],32 µg/mL
same,MIC,[6],128 µg/mL
same,MIC,[7],1 µg/mL
same,MIC,[8],128 µg/mL
same,MIC,[9],1 µg/mL
same,MIC,[10],0.25 µg/mL
CC[C@H]1OC(=O)[C@H](C)C(=O)[C@H](C)[C@@H](O[C@@H]2O[C@H](C)C[C@H](N(C)C)[C@H]2O)[C@](C)(OC)C[C@@H](C)C(=O)[C@H](C)[C@@H](OC(=O)NCCNC(=O)C#Cc2ccccc2Cl)[C@]1(C)O,MIC,[1],128 µg/mL
same,MIC,[2],> 128 µg/mL
same,MIC,[3],16 µg/mL
same,MIC,[4],128 µg/mL
same,MIC,[5],128 µg/mL
same,MIC,[6],> 128 µg/mL
same,MIC,[7],4 µg/mL
same,MIC,[8],> 128 µg/mL
same,MIC,[9],2 µg/mL
same,MIC,[10],1 µg/mL
CC[C@H]1OC(=O)[C@H](C)[C@@H](OC(=O)Cc2cccnc2)[C@H](C)[C@@H](O[C@@H]2O[C@H](C)C[C@H](N(C)C)[C@H]2O)[C@](C)(OC)C[C@@H](C)C(=O)[C@H](C)[C@@H](OC(=O)NCCNC(=O)C#Cc2ccc(C)cc2)[C@]1(C)O,MIC,[1],128 µg/mL
same,MIC,[2],> 128 µg/mL
same,MIC,[3],8 µg/mL
same,MIC,[4],32 µg/mL
same,MIC,[5],64 µg/mL
same,MIC,[6],> 128 µg/mL
same,MIC,[7],2 µg/mL
same,MIC,[8],> 128 µg/mL
same,MIC,[9],1 µg/mL
same,MIC,[10],0.25 µg/mL
CC[C@H]1OC(=O)[C@H](C)[C@@H](OC(=O)Cc2cccnc2)[C@H](C)[C@@H](O[C@@H]2O[C@H](C)C[C@H](N(C)C)[C@H]2O)[C@](C)(OC)C[C@@H](C)C(=O)[C@H](C)[C@@H](OC(=O)NCCNC(=O)c2ccc([N+](=O)[O-])cc2)[C@]1(C)O,MIC,[1],128 µg/mL
same,Ratio,[13],8
same,MIC,[2],64 µg/mL
same,MIC,[3],1 µg/mL
same,MIC,[4],8 µg/mL
same,MIC,[5],32 µg/mL
same,Ratio,[14],4
same,MIC,[6],> 128 µg/mL
same,MIC,[7],2 µg/mL
same,MIC,[8],64 µg/mL
same,MIC,[9],0.5 µg/mL
same,MIC,[10],0.03 µg/mL
CC[C@H]1OC(=O)[C@H](C)C(=O)[C@H](C)[C@@H](O[C@@H]2O[C@H](C)C[C@H](N(C)C)[C@H]2O)[C@](C)(OC)C[C@@H](C)C(=O)[C@H](C)[C@@H](OC(=O)NCCNC(=O)C#Cc2ccc(C)cc2)[C@]1(C)O,MIC,[1],128 µg/mL
same,Ratio,[13],8
same,MIC,[2],> 128 µg/mL
same,MIC,[3],8 µg/mL
same,MIC,[4],64 µg/mL
same,MIC,[5],128 µg/mL
same,Ratio,[14],4
same,MIC,[6],> 128 µg/mL
same,MIC,[7],1 µg/mL
same,MIC,[8],128 µg/mL
same,MIC,[9],0.5 µg/mL
same,MIC,[10],0.25 µg/mL
CC[C@H]1OC(=O)[C@H](C)C(=O)[C@H](C)[C@@H](O[C@@H]2O[C@H](C)C[C@H](N(C)C)[C@H]2O)[C@](C)(OC)C[C@@H](C)C(=O)[C@H](C)[C@@H](OC(=O)NCCNC(=O)C#Cc2ccc(Br)cc2)[C@]1(C)O,MIC,[1],16 µg/mL
same,MIC,[2],128 µg/mL
same,MIC,[3],8 µg/mL
same,MIC,[4],32 µg/mL
same,MIC,[5],128 µg/mL
same,MIC,[6],64 µg/mL
same,MIC,[7],1 µg/mL
same,MIC,[8],> 128 µg/mL
same,Ratio,[11],8
same,Ratio,[12],8
same,MIC,[9],2 µg/mL
same,MIC,[10],1 µg/mL
CC[C@H]1OC(=O)[C@H](C)C(=O)[C@H](C)[C@@H](O[C@@H]2O[C@H](C)C[C@H](N(C)C)[C@H]2O)[C@](C)(OC)C[C@@H](C)C(=O)[C@H](C)[C@@H](OC(=O)NCCNC(=O)C#Cc2ccc(Cl)cc2)[C@]1(C)O,MIC,[1],64 µg/mL
same,MIC,[2],> 128 µg/mL
same,MIC,[3],8 µg/mL
same,MIC,[4],64 µg/mL
same,MIC,[5],128 µg/mL
same,MIC,[6],128 µg/mL
same,MIC,[7],2 µg/mL
same,MIC,[8],> 128 µg/mL
same,MIC,[9],2 µg/mL
same,MIC,[10],1 µg/mL
CC[C@H]1OC(=O)[C@H](C)C(=O)[C@H](C)[C@@H](O[C@@H]2O[C@H](C)C[C@H](N(C)C)[C@H]2O)[C@](C)(OC)C[C@@H](C)C(=O)/C(C)=C/[C@]1(C)O,MIC,[1],> 128 µg/mL
same,MIC,[2],> 128 µg/mL
same,MIC,[3],> 128 µg/mL
same,MIC,[4],> 128 µg/mL
same,MIC,[5],> 128 µg/mL
same,MIC,[6],> 128 µg/mL
same,MIC,[7],128 µg/mL
same,MIC,[8],64 µg/mL
same,MIC,[9],64 µg/mL
same,MIC,[10],> 16 µg/mL
CC[C@H]1OC(=O)[C@H](C)C(=O)[C@H](C)[C@@H](O[C@@H]2O[C@H](C)C[C@H](N(C)C)[C@H]2O)[C@](C)(OC)C[C@@H](C)C(=O)[C@H](C)[C@@H](OC(=O)NCCNC(=O)C#Cc2cccc3ccccc23)[C@]1(C)O,MIC,[1],64 µg/mL
same,MIC,[2],> 128 µg/mL
same,MIC,[3],16 µg/mL
same,MIC,[4],128 µg/mL
same,MIC,[5],128 µg/mL
same,MIC,[6],64 µg/mL
same,MIC,[7],1 µg/mL
same,MIC,[8],> 128 µg/mL
same,MIC,[9],1 µg/mL
same,MIC,[10],0.5 µg/mL
CC[C@H]1OC(=O)[C@H](C)C(=O)[C@H](C)[C@@H](O[C@@H]2O[C@H](C)C[C@H](N(C)C)[C@H]2O)[C@](C)(OC)C[C@@H](C)C(=O)[C@H](C)[C@@H](OC(=O)NCCNC(=O)C#Cc2ccccc2)[C@]1(C)O,MIC,[1],128 µg/mL
same,MIC,[2],> 128 µg/mL
same,MIC,[3],32 µg/mL
same,MIC,[4],128 µg/mL
same,MIC,[5],128 µg/mL
same,MIC,[6],> 128 µg/mL
same,MIC,[7],4 µg/mL
same,MIC,[8],> 128 µg/mL
same,MIC,[9],4 µg/mL
same,MIC,[10],2 µg/mL
CC[C@H]1OC(=O)[C@H](C)[C@@H](O[C@H]2C[C@@](C)(OC)[C@@H](O)[C@H](C)O2)[C@H](C)[C@@H](O[C@@H]2O[C@H](C)C[C@H](N(C)C)[C@H]2O)[C@](C)(O)C[C@@H](C)CN(C)[C@H](C)[C@@H](O)[C@]1(C)O [AZITHROMYCIN],MIC,[1],> 128 µg/mL
same,MIC,[2],16 µg/mL
same,MIC,[3],0.25 µg/mL
same,MIC,[4],> 128 µg/mL
same,MIC,[5],> 128 µg/mL
same,MIC,[6],> 128 µg/mL
same,MIC,[7],0.25 µg/mL
same,MIC,[8],16 µg/mL
same,MIC,[9],4 µg/mL
same,MIC,[10],0.03 µg/mL
